For one data set, the target named is Casein kinase II (Homo sapiens, UniProt P19784+P67870+P68400). Kind of data set: Inhibition of CK2 (unknown origin) by homogeneous time-resolved fluorescence assay. It is filed as protein-complex assay. The procedure, abridged: (§1)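 Counter-screens by HTRF kinase assays: CDK1/Cyclin B and CDK4/Cyclin D1 in HTRF format, CDK9/Cyclin T1 with a 4eBP1 ULight substrate, and the CK2 tetramer with a TopoII ULight substrate.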

Data set [1] concerns HCT-116. Kind of data set: Induction of apoptosis in human HCT116 cells assessed as activation of caspase 3/7. In kind it is functional, cell-based.
Data set [2] is described as follows: AUC (0 to infinity) in Sprague-Dawley rat at 5 mg/kg, po. It is filed as ADME, organism-based. Details: time infinity, dose 5 mg/kg, route oral. Conditions: plasma.
Data set [3] in a line: AUC (0 to infinity) in Sprague-Dawley rat at 2 mg/kg, iv. It is filed as ADME, organism-based. More on the design: time infinity, dose 2 mg/kg, route intravenous. Particulars: plasma.
Data set [4] deals with HCT-116. Kind of data set: Cytotoxicity against human HCT116 cells assessed as cell viability after 2 days by Cell Titer-glo assay. In kind it is functional, cell-based. Conditions: HCT-116, 48 h. Background: Cellular ATP, detected with luciferase, serves as a proxy for viable cell number.
Data set [5] can be described thus: Fraction unbound in mouse plasma. In kind it is ADME, cell-free.
Data set [6] concerns HCT-116. The data set is described as follows: Induction of aberrant mitosis in human HCT116 cells at 1.25 uM after 72 hrs […]. In kind it is functional, cell-based.
Data set [7] has as its target Casein kinase I isoform alpha (Homo sapiens, UniProt P48729). Kind of data set: Inhibition of CK1alpha (unknown origin) by TR-FRET assay. The procedure, abridged: (§2)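 CK1 isoform inhibition measured in Lance TR-FRET kinase assays, reported as IC50.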
(Time-resolved FRET reads energy transfer from a long-lived donor to a nearby acceptor.)

Data set [8] has as its target T1, CDC7/DBF4 (Cell division cycle 7-related protein kinase/Activator of S phase kinase) (Homo sapiens, UniProt O00311). Kind of data set: Inhibition of Cdc7/Dbf4 (unknown origin) using 0.333 uM of ATP as substrate by AlphaScreen assay. In kind it is protein-complex assay. In general terms: Bead proximity is the source of the signal in Alpha formats.
The test system of data set [9] is HCT-116. Kind of data set: Cell cycle arrest in human HCT116 cells assessed as DNA accumulation at S/G2/M phase at 0.31 to 10 uM after 3 days using propidium iodide/RNase staining by flow cytometry. It is filed as functional, cell-based. In outline:
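HCT-116 cells exposed to inhibitor for 3 d at the indicated concentrations. Cells harvested with Cell Stripper buffer, fixed in 70% ethanol, stained with propidium iodide/RNase, and DNA content analysed by flow cytometry.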

Data set [10] concerns the target T1, CDC7/DBF4 (Cell division cycle 7-related protein kinase/Activator of S phase kinase). The data set is described as follows: Inhibition of Cdc7/Dbf4 (unknown origin) using 27 uM of ATP as substrate by AlphaScreen assay. In kind it is protein-complex assay.
For data set [11], the target named is Casein kinase I isoform delta (Homo sapiens, UniProt P48730). The data set is described as follows: Inhibition of CK1delta (unknown origin) by TR-FRET assay. The procedure, abridged:
as §2

The target in data set [12] is Cyclin-dependent kinase 4/cyclin D1 (Homo sapiens, UniProt P11802). The data set is described as follows: Inhibition of CDK4/Cyclin-D1 (unknown origin) by homogeneous time-resolved fluorescence assay. In kind it is protein-complex assay. In outline: as §1
A short description of data set [13]: AUC (0 to t) in Sprague-Dawley rat at 2 mg/kg, iv. Conditions: plasma. More on the design: dose 2 mg/kg, route intravenous. In kind it is ADME, organism-based.
In data set [14] the target is Cyclin-dependent kinase 1/cyclin B1 (Homo sapiens, UniProt P06493). Kind of data set: Inhibition of CDK1/Cyclin-B (unknown origin) by homogeneous time-resolved fluorescence assay. It is filed as protein-complex assay. The procedure, abridged: as §1
In data set [15] the target is T1, CDC7/DBF4 (Cell division cycle 7-related protein kinase/Activator of S phase kinase). Kind of data set: Inhibition of Cdc7/Dbf4 (unknown origin) using 1 uM of ATP as substrate by AlphaScreen assay. It is filed as protein-complex assay.
A short description of data set [16]: Inhibition of CK1gamma (unknown origin) by TR-FRET assay. Details: species or system Homo sapiens. The procedure, abridged: as §2
In a further data set the target is CDK9/cyclin T1 (Homo sapiens, UniProt P50750). The data set is described as follows: Inhibition of CDK9/Cyclin-T1 (unknown origin) by homogeneous time-resolved fluorescence assay. It is filed as protein-complex assay. In outline:
as §1

Data set [17] in a line: Cmax in Sprague-Dawley rat at 5 mg/kg, po. It is filed as ADME, organism-based. Details: dose 5 mg/kg, route oral. Conditions: in vivo.
The next data set concerns Mus musculus. The data set is described as follows: Inhibition of Cdc7/Dbf4 in NCR nude mouse xenografted with human HCT116 cells assessed as reduction of phosphorylated MCM2 level in tumor at 150 mg/kg, iv after 1 hr. In kind it is functional. Particulars: HCT-116, 1 h. The procedure, abridged:
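Female athymic NCR/nu mice, 4–6 weeks old, bearing subcutaneous HCT-116 xenografts (5 × 10^6 cells in Matrigel) grown to about 250 mm3. Single iv dose formulated in 20% HPbCD, 1% HPMC, 1% PluronicF68, pH7 at 10 mg/ml; three mice per group. Tumors were homogenized in Tris lysis buffer with protease and phosphatase inhibitors. MSD capture with total MCM2 antibody, then phospho-Ser53 or total MCM2 detection by chemiluminescence; inhibition taken from the phospho/total ratio.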

Data set [18] addresses T1, CDC7/DBF4 (Cell division cycle 7-related protein kinase/Activator of S phase kinase). Kind of data set: Inhibition of Cdc7/Dbf4 (unknown origin) using 6 uM of ATP as substrate by AlphaScreen assay. In kind it is protein-complex assay.
Data set [19] has as its target Serine/threonine-protein kinase pim-1 (Homo sapiens, UniProt P11309). Kind of data set: Inhibition of Pim1 (unknown origin) by homogeneous time-resolved fluorescence assay. In outline: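 Pim1 counter-screened biochemically with a homogeneous time-resolved fluorescence (HTRF) kinase assay.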
In another data set the test system is Plasma. Kind of data set: Unbound plasma concentration in NCR nude mouse xenografted with human HCT116 cells at 150 mg/kg, iv after 1 hr. More on the design: dose 150 mg/kg, route intravenous. It is filed as ADME, organism-based, HCT-116. Conditions: in vivo. In outline:
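HCT-116 xenograft NCR/nu mice (three per group) were given a single iv dose in 20% HPbCD, 1% HPMC, 1% PluronicF68, pH7 at 10 mg/ml. Plasma collected at the time points was measured by LC/MS. Values were converted to unbound concentrations using percent plasma protein binding in mouse serum.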

Data set [20] has as its target T1, CDC7/DBF4 (Cell division cycle 7-related protein kinase/Activator of S phase kinase). The data set is described as follows: (§3) Inhibition of Cdc7/Dbf4 in human HCT116 cells assessed as reduction of MCM2 phosphorylation after 14 hrs. It is filed as cell-based, HCT-116. In outline: (§4)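 HCT-116 cells were exposed to inhibitor across a 22-point dose response for 14 h. They were then immunostained for phospho-serine MCM2 using an Alexa Fluor 488 secondary, with a Hoechst nuclear counterstain. The percentage of cells with phospho-MCM2 signal above a threshold was scored by high-content imaging, and IC50 values were derived from that.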

Data set [21] addresses CDC7/DBF4 (Cell division cycle 7-related protein kinase/Activator of S phase kinase) (Homo sapiens) (UniProt Q9UBU7+O00311). The data set is described as §3. In kind it is cell-based. Conditions: HCT-116. In outline: as §4
The target in data set [22] is T1, CDC7/DBF4 (Cell division cycle 7-related protein kinase/Activator of S phase kinase). Kind of data set: Inhibition of Cdc7/Dbf4 (unknown origin) using 0.375 uM of ATP as substrate by AlphaScreen assay. In kind it is protein-complex assay. In outline:
(§5)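 Mechanism-of-action AlphaScreen run with 6 nM Cdc7/Dbf4 and 10 nM biotinylated MCM2 substrate. […] Reaction time was 2 h. Phospho-Ser53 MCM2 was read by antibody-bound acceptor beads with streptavidin donor beads. Rates and Ki were fitted to a competitive inhibition model.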

Data set [23] shares this target. Kind of data set: Inhibition of Cdc7/Dbf4 (unknown origin) using 0.023 uM of ATP as substrate by AlphaScreen assay. In kind it is protein-complex assay. The procedure, abridged:
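AlphaScreen with 6 nM Cdc7/Dbf4 and 10 nM biotinylated His/avitag MCM2 (aa1-467) substrate. Phospho-Ser53 MCM2 detected with antibody-bound Protein A acceptor and streptavidin donor beads. Rates fitted by Michaelis–Menten and double-reciprocal plots.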

The subject of another data set is rat MDR1. Kind of data set: Apparent permeability of the compound in pig LLC-PK1 cells expressing rat MDR1. In kind it is ADME, cell-based, Sus scrofa.
In data set [24] the target is T1, CDC7/DBF4 (Cell division cycle 7-related protein kinase/Activator of S phase kinase). Kind of data set: Inhibition of Cdc7/Dbf4 (unknown origin) using 3 uM of ATP as substrate by AlphaScreen assay. It is filed as protein-complex assay.
Data set [25] in a line: Efflux ratio of permeability of the compound in pig LLC-PK1 cells. In kind it is ADME, cell-based, Sus scrofa.
Data set [26] concerns the target T1, CDC7/DBF4 (Cell division cycle 7-related protein kinase/Activator of S phase kinase). The data set is described as follows: Inhibition of Cdc7/Dbf4 (unknown origin) using 0.047 uM of ATP as substrate by AlphaScreen assay. In kind it is protein-complex assay. In outline: as §5
Data set [27] shares this target. The data set is described as follows: Inhibition of Cdc7/Dbf4 (unknown origin) using 0.188 uM of ATP as substrate by AlphaScreen assay. It is filed as protein-complex assay. The procedure, abridged: as §5

Each structure is given as a SMILES string. pIC50: −log10 of the molar value. Activity calls are given as the source filed them.

Usually pIC50 stands for −log10 of the IC50, conventionally taken in molar units. One may read the AUC(0-inf) as the area under the concentration-time curve extrapolated to infinity. A low value points to low exposure. As a reminder, the fraction unbound is the share of the substance not bound to proteins or other matrix. Read a low fraction unbound as little free substance. What is called AUC(0-t) is the area under the concentration-time curve up to a stated or last time point. A lower AUC(0-t) goes with low exposure. Broadly, the Cmax is the maximum level reached in the sampled fluid or tissue. As a reminder, the inhibition in vivo is the share of the control response that was lost under treatment. As usually defined, the IC90 is the concentration needed for an effect of 90%. As a reminder, the Papp is the rate of passage across a membrane or cell layer, normalised by area and donor concentration. Broadly, the efflux ratio is the permeability from basolateral to apical divided by that in the opposite direction, in the common usage.

T1 sequence (Q9UBU7 whole entry): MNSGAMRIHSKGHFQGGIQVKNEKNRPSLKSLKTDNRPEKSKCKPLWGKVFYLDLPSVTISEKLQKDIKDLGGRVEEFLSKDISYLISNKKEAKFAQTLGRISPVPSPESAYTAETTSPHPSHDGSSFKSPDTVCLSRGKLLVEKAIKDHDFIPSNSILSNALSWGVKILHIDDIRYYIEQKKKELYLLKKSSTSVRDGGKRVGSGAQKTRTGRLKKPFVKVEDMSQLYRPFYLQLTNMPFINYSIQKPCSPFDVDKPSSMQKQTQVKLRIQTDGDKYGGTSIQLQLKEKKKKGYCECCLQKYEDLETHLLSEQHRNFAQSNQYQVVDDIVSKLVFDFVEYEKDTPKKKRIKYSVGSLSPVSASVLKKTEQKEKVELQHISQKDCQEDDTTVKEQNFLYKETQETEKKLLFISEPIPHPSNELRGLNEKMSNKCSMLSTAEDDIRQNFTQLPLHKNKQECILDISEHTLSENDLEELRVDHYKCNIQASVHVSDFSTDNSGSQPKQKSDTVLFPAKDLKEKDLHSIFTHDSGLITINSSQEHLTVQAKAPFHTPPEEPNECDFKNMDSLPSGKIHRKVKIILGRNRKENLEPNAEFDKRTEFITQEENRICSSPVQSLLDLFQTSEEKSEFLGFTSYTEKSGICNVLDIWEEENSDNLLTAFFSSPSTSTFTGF
T1 sequence (O00311 whole entry): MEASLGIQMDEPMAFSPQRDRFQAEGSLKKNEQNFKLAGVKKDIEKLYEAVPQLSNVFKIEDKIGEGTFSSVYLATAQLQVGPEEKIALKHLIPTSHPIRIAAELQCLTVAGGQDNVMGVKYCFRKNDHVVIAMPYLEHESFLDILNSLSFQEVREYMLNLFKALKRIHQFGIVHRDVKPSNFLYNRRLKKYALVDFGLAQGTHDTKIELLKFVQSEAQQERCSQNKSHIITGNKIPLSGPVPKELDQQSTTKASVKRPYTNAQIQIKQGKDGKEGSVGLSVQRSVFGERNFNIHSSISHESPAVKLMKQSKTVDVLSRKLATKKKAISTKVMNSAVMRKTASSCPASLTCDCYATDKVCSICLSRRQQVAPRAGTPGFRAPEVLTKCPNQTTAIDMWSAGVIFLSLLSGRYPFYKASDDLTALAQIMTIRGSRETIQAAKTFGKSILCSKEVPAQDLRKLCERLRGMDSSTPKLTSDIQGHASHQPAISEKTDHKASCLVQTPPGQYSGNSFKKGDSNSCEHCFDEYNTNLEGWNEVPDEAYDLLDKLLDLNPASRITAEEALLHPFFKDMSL
Casein kinase I isoform alpha, sequence (P48729 whole entry, canonical isoform): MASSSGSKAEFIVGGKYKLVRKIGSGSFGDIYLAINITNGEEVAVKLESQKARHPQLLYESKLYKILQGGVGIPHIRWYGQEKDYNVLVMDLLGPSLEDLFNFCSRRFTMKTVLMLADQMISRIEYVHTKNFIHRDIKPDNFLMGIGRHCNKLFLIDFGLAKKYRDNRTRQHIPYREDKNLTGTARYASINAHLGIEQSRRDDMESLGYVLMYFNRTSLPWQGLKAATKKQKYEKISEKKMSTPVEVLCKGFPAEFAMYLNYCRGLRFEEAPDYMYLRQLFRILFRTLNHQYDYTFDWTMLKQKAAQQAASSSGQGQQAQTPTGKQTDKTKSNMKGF
CDK9/cyclin T1, sequence (O60563 whole entry): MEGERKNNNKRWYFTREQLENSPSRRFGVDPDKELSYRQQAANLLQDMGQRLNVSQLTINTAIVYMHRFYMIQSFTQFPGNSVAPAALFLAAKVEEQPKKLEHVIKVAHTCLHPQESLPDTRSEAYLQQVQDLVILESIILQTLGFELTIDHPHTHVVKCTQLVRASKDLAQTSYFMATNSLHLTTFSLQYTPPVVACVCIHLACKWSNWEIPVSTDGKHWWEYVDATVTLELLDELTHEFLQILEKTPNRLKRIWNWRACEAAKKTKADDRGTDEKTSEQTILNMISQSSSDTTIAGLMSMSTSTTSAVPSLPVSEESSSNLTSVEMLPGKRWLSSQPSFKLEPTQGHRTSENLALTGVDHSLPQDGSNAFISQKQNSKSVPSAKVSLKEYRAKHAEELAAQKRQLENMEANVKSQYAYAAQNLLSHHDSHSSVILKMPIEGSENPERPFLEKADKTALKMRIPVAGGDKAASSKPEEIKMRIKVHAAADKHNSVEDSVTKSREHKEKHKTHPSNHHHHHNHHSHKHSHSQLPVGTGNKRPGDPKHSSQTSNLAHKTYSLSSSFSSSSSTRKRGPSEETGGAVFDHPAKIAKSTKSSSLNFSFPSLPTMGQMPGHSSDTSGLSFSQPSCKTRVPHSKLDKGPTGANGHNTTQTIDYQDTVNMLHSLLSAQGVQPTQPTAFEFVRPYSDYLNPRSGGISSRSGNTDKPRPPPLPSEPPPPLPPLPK
CDK9/cyclin T1, sequence (P50750 whole entry): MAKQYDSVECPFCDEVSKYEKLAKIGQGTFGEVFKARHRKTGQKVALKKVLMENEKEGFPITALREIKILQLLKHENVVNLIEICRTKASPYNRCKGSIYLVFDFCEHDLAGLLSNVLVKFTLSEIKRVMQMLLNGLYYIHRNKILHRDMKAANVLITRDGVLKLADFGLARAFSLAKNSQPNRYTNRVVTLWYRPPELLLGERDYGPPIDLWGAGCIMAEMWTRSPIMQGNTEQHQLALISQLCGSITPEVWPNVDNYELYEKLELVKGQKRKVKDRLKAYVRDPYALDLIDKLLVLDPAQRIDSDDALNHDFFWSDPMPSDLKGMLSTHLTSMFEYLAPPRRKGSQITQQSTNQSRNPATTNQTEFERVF
Cyclin-dependent kinase 1/cyclin B1, sequence (P06493 whole entry): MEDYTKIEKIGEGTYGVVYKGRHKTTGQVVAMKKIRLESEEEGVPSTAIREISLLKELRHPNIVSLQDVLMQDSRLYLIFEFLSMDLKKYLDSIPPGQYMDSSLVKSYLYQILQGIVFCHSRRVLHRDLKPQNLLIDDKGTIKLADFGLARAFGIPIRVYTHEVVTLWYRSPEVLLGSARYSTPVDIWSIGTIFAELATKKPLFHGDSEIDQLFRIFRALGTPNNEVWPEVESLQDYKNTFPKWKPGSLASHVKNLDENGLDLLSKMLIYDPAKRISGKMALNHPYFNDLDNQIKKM
Cyclin-dependent kinase 1/cyclin B1, sequence (P14635 whole entry, further chain): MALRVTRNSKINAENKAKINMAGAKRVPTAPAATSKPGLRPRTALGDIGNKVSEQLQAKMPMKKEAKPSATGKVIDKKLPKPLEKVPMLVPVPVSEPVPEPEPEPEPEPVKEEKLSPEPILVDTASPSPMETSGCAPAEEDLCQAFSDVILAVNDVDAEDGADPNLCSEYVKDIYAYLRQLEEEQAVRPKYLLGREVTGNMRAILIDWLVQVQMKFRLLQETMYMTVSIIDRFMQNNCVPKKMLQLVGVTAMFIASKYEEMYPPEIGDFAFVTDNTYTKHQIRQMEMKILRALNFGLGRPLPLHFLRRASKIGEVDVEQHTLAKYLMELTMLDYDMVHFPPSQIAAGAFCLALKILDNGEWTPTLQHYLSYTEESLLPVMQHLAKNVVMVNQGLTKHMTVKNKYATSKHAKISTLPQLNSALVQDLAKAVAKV
Casein kinase I isoform delta, sequence (P48730 whole entry, canonical isoform): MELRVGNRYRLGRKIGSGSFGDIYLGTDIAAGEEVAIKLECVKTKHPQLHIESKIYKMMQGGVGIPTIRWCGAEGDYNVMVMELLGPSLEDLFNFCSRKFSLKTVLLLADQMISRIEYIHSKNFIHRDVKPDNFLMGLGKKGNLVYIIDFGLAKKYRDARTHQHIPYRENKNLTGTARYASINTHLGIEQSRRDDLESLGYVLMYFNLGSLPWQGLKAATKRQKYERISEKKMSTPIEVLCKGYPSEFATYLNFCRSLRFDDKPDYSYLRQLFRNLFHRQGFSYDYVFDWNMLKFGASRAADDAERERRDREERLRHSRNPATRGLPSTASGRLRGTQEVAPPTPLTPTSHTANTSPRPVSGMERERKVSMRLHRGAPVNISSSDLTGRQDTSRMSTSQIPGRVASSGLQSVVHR
Cyclin-dependent kinase 4/cyclin D1, sequence (P11802 whole entry): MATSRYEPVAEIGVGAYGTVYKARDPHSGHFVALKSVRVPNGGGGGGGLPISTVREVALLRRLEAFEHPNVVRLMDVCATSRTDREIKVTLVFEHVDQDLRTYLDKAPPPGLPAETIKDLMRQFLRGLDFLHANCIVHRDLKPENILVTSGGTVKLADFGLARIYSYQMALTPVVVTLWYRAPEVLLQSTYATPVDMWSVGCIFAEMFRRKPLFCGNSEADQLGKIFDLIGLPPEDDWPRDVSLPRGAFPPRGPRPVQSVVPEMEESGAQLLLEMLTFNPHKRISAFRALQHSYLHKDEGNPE
Cyclin-dependent kinase 4/cyclin D1, sequence (P24385 whole entry, further chain): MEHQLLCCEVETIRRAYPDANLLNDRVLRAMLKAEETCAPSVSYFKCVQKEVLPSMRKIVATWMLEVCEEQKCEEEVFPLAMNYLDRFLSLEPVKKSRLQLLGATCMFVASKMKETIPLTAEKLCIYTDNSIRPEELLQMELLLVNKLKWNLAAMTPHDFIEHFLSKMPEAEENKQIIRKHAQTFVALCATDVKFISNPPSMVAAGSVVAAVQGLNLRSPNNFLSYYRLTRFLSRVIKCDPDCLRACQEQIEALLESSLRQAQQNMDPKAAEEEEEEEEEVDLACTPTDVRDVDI
Serine/threonine-protein kinase pim-1, sequence (P11309 whole entry): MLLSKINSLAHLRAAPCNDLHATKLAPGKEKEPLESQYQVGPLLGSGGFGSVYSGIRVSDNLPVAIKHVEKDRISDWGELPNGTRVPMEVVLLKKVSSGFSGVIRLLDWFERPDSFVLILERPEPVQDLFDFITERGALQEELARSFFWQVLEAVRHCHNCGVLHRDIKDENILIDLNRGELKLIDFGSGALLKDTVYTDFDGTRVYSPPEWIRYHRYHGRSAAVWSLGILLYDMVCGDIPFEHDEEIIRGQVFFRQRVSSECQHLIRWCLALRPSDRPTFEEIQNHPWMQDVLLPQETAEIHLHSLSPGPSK
CDC7/DBF4 (Cell division cycle 7-related protein kinase/Activator of S phase kinase) (Homo sapiens), sequence (O00311 whole entry, looked up): as the sequence (O00311 whole entry) above
CDC7/DBF4 (Cell division cycle 7-related protein kinase/Activator of S phase kinase) (Homo sapiens), sequence (Q9UBU7 whole entry, looked up): as the sequence (Q9UBU7 whole entry) above

For `NC(=O)c1sc(-c2ccnc(N)n2)nc1-c1ccc(Cl)cc1Cl`, the pIC50 against Casein kinase II is 4.54; in the data set on HCT-116 [1], under 4.30; with HCT-116 [4], 5.38; in [7], 6.16; in data set [8], 7.70; in [10] it was 7.36. In addition, the pIC50 was 7.08 in [11]; under 4.30 in data set [12]; under 4.30 in [14]; 8.00 in data set [15]; 6.12 in data set [16]; 6.13 against CDK9/cyclin T1. The values for the pIC50 in [18], in [19] and in [20] were 7.89, under 6.00 and 6.30, respectively. In addition, the results for the total exposure AUC(0-inf) in data set [2] and in [3] were 85.7 ng·h/mL and 521 ng·h/mL, respectively. The fraction unbound in [5] amounted to 0.09. The outcome in the data set with HCT-116 [6] and with HCT-116 [9] was Active. The same compound gave an AUC(0-t) in [13] of 518 ng·h/mL. Further, in data set [17], the highest level (Cmax) was 13 ng/mL. Besides, the inhibition in vivo at 150 mg/kg in the data set with Mus musculus was found to be 30%. Also, the “Cp(f)” value in the data set with Plasma came to 5 µM. The 90% effect concentration (IC90) in data set [21] came to 6370 nM.
Turning to `CCOC(=O)c1sc(-c2ccncc2)nc1O`, the pIC50 in data set [22] is 6.26; in [23], 6.52; in [24], 6.38; in [26] it was 6.39; in data set [27] it was 6.26. Also, the Papp in the data set with rat MDR1 was at least 8.9 ×10⁻⁶ cm/s. Further, the efflux ratio in data set [25] amounted to 1.
Turning to `COc1ccc(-c2nc(-c3ccnc(N)n3)sc2C(N)=O)c(Cl)c1`, the pIC50 on Casein kinase II is 4.19; in the data set on HCT-116 [1] it was under 4.30; in the data set with HCT-116 [4], 5.34; in [7] it was 6.26; in data set [11], 6.98; in data set [12], under 4.30. In addition, the pIC50 is under 4.30 in data set [14]; 5.72 in data set [16]; 6.14 against CDK9/cyclin T1; under 6.00 in data set [19]; 6.06 in data set [20].

Source of the values: ChEMBL document CHEMBL3259739, “Synthesis and structure-activity relationship of trisubstituted thiazoles as Cdc7 kinase inhibitors” (Eur J Med Chem, 2014).
